According to ChEMBL document CHEMBL5715947 (Blood Cancer J, 2011):
Active and inactive are the calls of the source. The calls are words filed in the database; no cut-off is given here.

How the values were obtained:
[1] = Antiproliferative activity against human derived M4 Fab type Acute myeloid leukemic cells assessed as reduction in cell viability incubated for 48 hr by CellTiter-Glo assay; type: functional, cell-based; conditions: Leukemia cell
Procedure, shortened: (§1)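 Primary AML peripheral blood or bone marrow mononuclear cells thawed and expanded ex vivo; blasts counted between day 10 and 13, characterised by CD123 FACS and FLT3 genotyping. Blasts treated 48 h; proliferation IC50 read by CellTiter-Glo.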

MV4-11 [2] = test: Induction of apoptosis in human MV4-11 cells harboring FLT3-ITD mutant assessed as increase in early apoptotic cells after 48 hrs by AnnexinV-FITC/Propidium iodide staining based flow cytometric analysis; type: functional, cell-based; conditions: dose 0.03-0.15 µM
MOLM-13 [3] = test: Antitumor activity against human MOLM-13 cells harboring FLT-3 ITD mutant xenografted in BALB/c nude mouse assessed as tumor growth inhibition at 50 mg/kg, po bid administered daily for 7 days relative to control; type: functional; conditions: MOLM-13, 168 h, time 7 day, read-out: TGI
MOLM-13 [4] = test: Antitumor activity against human MOLM-13 cells harboring FLT-3 ITD mutant xenografted in BALB/c nude mouse assessed as decrease in phosphorylated […] residue at 150 mg/kg, po measured after 3 hrs by Western blot analysis; type: functional, organism-based
Procedure, shortened: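 Mice bearing s.c. MOLM-13 xenografts given a single oral dose of 150 mg/kg. Tumours harvested at 3 h; lysates immunoblotted for phospho-FLT3, -STAT3, -STAT5, -Akt and total actin.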

MV4-11 [5] = test: Induction of apoptosis in human MV4-11 cells harboring FLT3-ITD mutant assessed early apoptotic cells at 0.03 uM after 72 hrs by AnnexinV-FITC/Propidium iodide staining based flow cytometric analysis (reference value: 7.34 %); type: functional
MV4-11 [6] = test: Induction of apoptosis in human MV4-11 cells harboring FLT3-ITD mutant assessed early apoptotic cells at 0.03 uM after 48 hrs by AnnexinV-FITC/Propidium iodide staining based flow cytometric analysis (reference value: 11.84 %); type: functional
MV4-11 [7] = test: Induction of apoptosis in human MV4-11 cells harboring FLT3-ITD mutant assessed as increase in early apoptotic cells after 72 hrs by AnnexinV-FITC/Propidium iodide staining based flow cytometric analysis; type: functional, cell-based; conditions: dose 0.03-0.15 µM
MV4-11 [8] = test: Induction of apoptosis in human MV4-11 cells harboring FLT3-ITD mutant assessed early apoptotic cells at […] after 72 hrs by AnnexinV-FITC/Propidium iodide staining based flow cytometric analysis (reference value: 7.34 %); type: functional; conditions: dose 0.15 µM
MV4-11 [9] = test: Induction of apoptosis in human MV4-11 cells harboring FLT3-ITD mutant assessed viable cells at […] after 72 hrs by AnnexinV-FITC/Propidium iodide staining based flow cytometric analysis (reference value: 90.5 %); type: functional; conditions: dose 0.15 µM
MV4-11 [10] = test: Induction of apoptosis in human MV4-11 cells harboring FLT3-ITD mutant assessed late apoptotic cells at […] after 72 hrs by AnnexinV-FITC/Propidium iodide staining based flow cytometric analysis (reference value: 1.48 %); type: functional; conditions: dose 0.15 µM
[11] = Antiproliferative activity against human derived Acute myeloid leukemic cells assessed as reduction in cell viability incubated for 48 hr by CellTiter-Glo assay; type: functional, cell-based; conditions: Leukemia cell
Leukemia cell = test: Induction of cell cycle arrest in human derived Acute myeloid leukemic cells assessed as increase in cell accumulation at G1 phase at 0.47 uM after 48 hrs by Propidium iodide staining based flow cytometric analysis
MV4-11 [12] = test: Induction of apoptosis in human MV4-11 cells harboring FLT3-ITD mutant assessed necrotic cells at 0.03 uM after 48 hrs by AnnexinV-FITC/Propidium iodide staining based flow cytometric analysis (reference value: 0.45 %); type: functional
RS4-11 [13] = test: Induction of cell cycle arrest in human RS4-11 cells assessed increase in cell accumulation at G1 phase after 24 hrs by Propidium iodide staining based flow cytometric analysis; type: functional
Procedure, shortened: (§2)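 Cells then fixed in ice-cold 70% ethanol, stained with 20 ng/ml propidium iodide, and cell-cycle phases measured by flow cytometry.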

[14] = Antiproliferative activity against human derived M2 Fab type Acute myeloid leukemic cells assessed as reduction in cell viability incubated for 48 hr by CellTiter-Glo assay; type: functional, cell-based; conditions: Leukemia cell; procedure, shortened: as §1
MV4-11 [15] = test: Induction of cell cycle arrest in human MV4-11 cells harboring FLT3-ITD mutant assessed decrease in cell accumulation at S phase after 24 hrs by Propidium iodide staining based flow cytometric analysis; type: functional; procedure, shortened: as §2
MV4-11 [16] = test: Induction of apoptosis in human MV4-11 cells harboring FLT3-ITD mutant assessed early apoptotic cells at […] after 48 hrs by AnnexinV-FITC/Propidium iodide staining based flow cytometric analysis (reference value: 11.84 %); type: functional; conditions: dose 0.15 µM
MOLM-13 [17] = test: Antitumor activity against human MOLM-13 cells harboring FLT-3 ITD mutant xenografted in BALB/c nude mouse assessed as tumor growth inhibition at 150 mg/kg, […] relative to control; type: functional; conditions: MOLM-13, 168 h, route po, read-out: TGI
RS4-11 [18] = test: Antiproliferative activity against human RS4-11 cells assessed as reduction in cell viability incubated for 48 hr by CellTiter-Glo assay; type: functional, cell-based; conditions: RS4-11, 48 h
MV4-11 [19] = test: Antitumor activity against human MV4-11 cells harboring FLT-3 ITD mutant xenografted in BALB/c nude mouse assessed as tumor growth inhibition at 100 mg/kg, po administered daily for 21 days relative to control; type: functional; conditions: MV4-11, 504 h, time 21 day, read-out: TGI
Procedure, shortened: (§3)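 Female BALB/c nude mice implanted s.c. in right flank with 1 × 10^7 MV4-11 cells in serum-free medium mixed 1:1 with Matrigel. Randomised on day 11 at mean 146–150 mm3 (n=10/group); oral hydrochloride salt once daily for 21 days in 0.5% methylcellulose/0.1% Tween-80. Doses are free-base equivalents; caliper twice weekly; ANOVA with Dunnett's test.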

MV4-11 [20] = test: Induction of apoptosis in human MV4-11 cells harboring FLT3-ITD mutant assessed late apoptotic cells at […] after 48 hrs by AnnexinV-FITC/Propidium iodide staining based flow cytometric analysis (reference value: 1.56 %); type: functional; conditions: dose 0.15 µM
MV4-11 [21] = test: Antitumor activity against human MV4-11 cells harboring FLT-3 ITD mutant xenografted in BALB/c nude mouse assessed as tumor growth inhibition at 50 mg/kg, po administered daily for 21 days relative to control; type: functional; conditions: MV4-11, 504 h, time 21 day, read-out: TGI; procedure, shortened: as §3
[22] = Antiproliferative activity against human derived M5b Fab type Acute myeloid leukemic cells assessed as reduction in cell viability incubated for 48 hr by CellTiter-Glo assay; type: functional, cell-based; conditions: Leukemia cell; procedure, shortened: as §1
MV4-11 [23] = test: Induction of apoptosis in human MV4-11 cells harboring FLT3-ITD mutant assessed viable cells at 0.03 uM after 48 hrs by AnnexinV-FITC/Propidium iodide staining based flow cytometric analysis (reference value: 86.15 %); type: functional
MV4-11 [24] = test: Induction of apoptosis in human MV4-11 cells harboring FLT3-ITD mutant assessed necrotic cells at […] after 72 hrs by AnnexinV-FITC/Propidium iodide staining based flow cytometric analysis (reference value: 0.53 %); type: functional; conditions: dose 0.15 µM
MV4-11 [25] = test: Antitumor activity against human MV4-11 cells harboring FLT-3 ITD mutant xenografted in BALB/c nude mouse assessed as decrease in phosphorylated STAT5 at Y694 residue at 150 mg/kg, po measured after 2 to 4 hrs by Western blot analysis; type: functional, organism-based; conditions: time 2-4 hrs
Procedure, shortened: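 Mice bearing s.c. MV4-11 xenografts given a single oral dose of 150 mg/kg in methylcellulose/Tween vehicle. Tumours harvested at 2 and 4 h; lysates immunoblotted for phospho-STAT5 with actin as loading control.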

In the case of `C1=N/C2=N/c3ccc(OCCN4CCCC4)c(c3)COC/C=C/COCc3cccc(c3)C(=C1)N2` [PACRITINIB], the IC50 [1] is reported as 0.84 µM, the Activity (MV4-11 [2]) is reported as “Dose-Dependent Effect” and the inhibition in vivo at 50 mg/kg (MOLM-13 [3]) is reported as 15%. For the same compound, the Activity (MOLM-13 [4]) was “Active”, the Activity (MV4-11 [5]) was 22.69% and the Activity (MV4-11 [6]) was 24.5%. The Activity (MV4-11 [7]) was “Dose-Dependent Effect”, the Activity (MV4-11 [8]) was 58.69% and the Activity (MV4-11 [9]) was 20.38%. For the same compound, the Activity (MV4-11 [10]) was 15.1%, the IC50 [11] was 0.46 µM and the Activity (Leukemia cell) was “Active”. For the same compound, the Activity (MV4-11 [12]) was 0.94%, the Activity (RS4-11 [13]) was “Dose-Dependent Effect” and the IC50 [14] was 0.35 µM. For the same compound, the Activity (MV4-11 [15]) was “Dose-Dependent Effect”, the Activity (MV4-11 [16]) was 39.9% and the inhibition in vivo at 150 mg/kg (MOLM-13 [17]) was 83%. The IC50 (RS4-11 [18]) was 0.93 µM, the inhibition in vivo at 100 mg/kg (MV4-11 [19]) was 121% and the Activity (MV4-11 [20]) was 20.83%. For the same compound, the inhibition in vivo at 50 mg/kg (MV4-11 [21]) was 92%, the IC50 [22] was 0.24 µM and the Activity (MV4-11 [23]) was 68.98%. The Activity (MV4-11 [24]) was 4.06% and the Activity (MV4-11 [25]) was “Active”.
